Data set [1] concerns Campylobacter coli. Description: Antimicrobial activity against Campylobacter coli ATCC 33559 assessed as growth inhibition by microdilution assay. The data set is classed as functional. In outline: (§1)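 Twofold serial microdilution of peptide (stocks 2 mg mL−1, diluted to 512 μg mL−1 in water with 10% DMSO) in strain medium, about 1 × 10^4 cfu per well. Media: TSB 20 h 37 °C (S. aureus, L. monocytogenes, B. subtilis, E. faecalis); LB 20 h 37 °C (P. aeruginosa, S. enterica, E. coli); Brucella 48 h 37 °C (C. coli). A595 read; MIC = lowest concentration with no visible growth; triplicate.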
A general note: In broth dilution the organism is exposed to a series of concentrations in liquid medium.

The subject of data set [2] is Pseudomonas aeruginosa. Kind of data set: Antimicrobial activity against Pseudomonas aeruginosa ATCC […] assessed as growth inhibition at 128 ug/ml by radial diffusion assay. The class given is functional, organism-based. The settings on record: dose 128.0 µg/ml. In outline:
(§2)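 Agar well diffusion. Overnight cultures inoculated at 1% into 0.75% soft agar (TSB for S. aureus, LB for P. aeruginosa). Each well received 80 μL of peptide at 128 μg mL−1 in water with 10% DMSO; 10% DMSO served as negative control. Inhibition zone diameter scored after strain-specific incubation.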

The test system of data set [3] is Enterococcus faecalis. Kind of data set: Antimicrobial activity against Enterococcus faecalis ATCC 29212 assessed as growth inhibition by microdilution assay. The data set is classed as functional. The procedure, abridged: as §1
The test system of data set [4] is Clostridium perfringens. Kind of data set: Antimicrobial activity against Clostridium perfringens ATCC 3628 assessed as growth inhibition by microdilution assay. The data set is classed as functional. The procedure, abridged: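 Broth microdilution: twofold serial peptide dilutions in reinforced clostridial medium (RCM), seeded with about 1 × 10^4 cfu per well, incubated 20 h at 37 °C. Working solution 512 μg mL−1 made from a 2 mg mL−1 stock in water with 10% DMSO. Growth read as absorbance at 595 nm. MIC taken as the lowest concentration giving complete inhibition of visible growth; run in triplicate.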

Data set [5] is described as follows: Hemolytic activity in human erythrocytes at 128 ug/ml measured after 1 hr by absorbance based assay relative to control. The class given is toxicity, cell-based, Erythrocyte. The settings on record: at 128 µg/mL, read-out: Activity. The procedure, abridged: (§3)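 Washed human donor erythrocytes at 1% hematocrit in PBS pH 7.4 exposed to twofold peptide dilutions (final 2–256 μg mL−1, up to 1% DMSO) for 1 h at 37 °C. After centrifugation, supernatant A405 read. % hemolysis relative to PBS (0%) and 1% Triton X-100 (100%). Triplicate; mean ± SEM.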

Data set [6] can be described thus: Hemolytic activity in human erythrocytes at 256 ug/ml measured after 1 hr by absorbance based assay relative to control. The class given is toxicity, cell-based, Erythrocyte. The settings on record: at 256 µg/mL, read-out: Activity. In outline:
as §3

Data set [7] relates to Bacillus subtilis. Kind of data set: Antimicrobial activity against Bacillus subtilis ATCC 23957 assessed as growth inhibition by microdilution assay. The class given is functional. In outline: as §1
Data set [8] has as its system Pseudomonas aeruginosa. Description: Antimicrobial activity against Pseudomonas aeruginosa ATCC […] assessed as growth inhibition by microdilution assay. The data set is classed as functional. In outline: as §1
Data set [9] concerns Staphylococcus aureus. Description: Antimicrobial activity against Staphylococcus aureus ATCC 6538 assessed as growth inhibition at 128 ug/ml by radial diffusion assay. The data set is classed as functional, organism-based. To be noted: dose 128.0 µg/ml. In outline:
as §2

Data set [10] is described as follows: Cytotoxicity against human Caco-2 cells assessed as inhibition of cell viability incubated for 48 hrs by Cell Titer GLO assay. The data set is classed as toxicity, cell-based. In outline:
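Caco-2 cells in DMEM with 10% FCS, seeded 25 000 per well, adhered overnight, then given peptide at 2–256 μg mL−1 in complete medium for 48 h at 37 °C, 5% CO2. Controls: cisplatin 125 μM; 0.1% DMSO medium. Viability by ATP luminescence (CellTiter-Glo) versus untreated cells; IC50 from dose–response; mean ± SEM of at least three independent experiments.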

Data set [11] deals with Escherichia coli. Description: Antimicrobial activity against Escherichia coli ATCC 25922 assessed as growth inhibition by microdilution assay. The class given is functional. In outline:
as §1

Data set [12] has as its system Campylobacter coli. Description: Bacteriostatic activity against Campylobacter coli ATCC 33559 assessed as MBC/MIC ratio by microdilution assay. The class given is functional. The procedure, abridged: (§4)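 MIC wells showing complete inhibition were sampled, 10 μL spread on agar and incubated 48 h under strain conditions; MBC = lowest concentration giving no growth on agar. MIC by broth microdilution (TSB 20 h 37 °C for S. aureus; Brucella 48 h 37 °C for C. coli). Triplicate.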

In data set [13] the test system is Staphylococcus aureus. Description: Antimicrobial activity against Staphylococcus aureus ATCC 6538 assessed as growth inhibition by microdilution assay. The data set is classed as functional. The procedure, abridged:
as §1

The subject of data set [14] is Listeria monocytogenes. Description: Antimicrobial activity against Listeria monocytogenes ATCC 19111 assessed as growth inhibition by microdilution assay. The data set is classed as functional. In outline: as §1
Data set [15] can be described thus: Antimicrobial activity against Salmonella enterica serovar Newport ATCC 6962 assessed as growth inhibition by microdilution assay. The class given is functional, Salmonella enterica subsp. enterica serovar Newport. The procedure, abridged:
as §1

In data set [16] the test system is Campylobacter coli. Kind of data set: Bacteriostatic activity against Campylobacter coli ATCC 33559 measured after 48 hrs by microdilution assay. The class given is functional, organism-based. In outline: as §4
Data set [17] relates to Staphylococcus aureus. Description: Bactericidal activity against Staphylococcus aureus ATCC 6538 measured after 48 hrs by microdilution assay. The data set is classed as functional, organism-based. The procedure, abridged:
as §4

In brackets after ≈: the same amount, converted by molar mass. Activity calls are given as the source filed them. No cut-off for these calls is given here. Bounds are passed on as bounds.

Consider three compounds from ChEMBL document CHEMBL6134793, “Synthesis and structure-activity study of the antimicrobial lipopeptide brevibacillin” (RSC Med Chem, 2024).

The term MIC denotes the lowest concentration found to suppress growth. What is called IC50 is the point on the concentration scale where inhibition reaches its midpoint.

Take `CC[C@H](NC(=O)[C@@H](O)[C@@H](C)CC)C(=O)N[C@@H](CC(C)C)C(=O)N[C@H](CCCN)C(=O)N[C@H](C(=O)N[C@H](C(=O)N[C@H](C(=O)N[C@H](CCCCN)C(=O)N[C@H](C(=O)N[C@H](C(=O)N[C@@H](CCCCN)C(=O)N[C@H](Cc1ccc(O)cc1)C(=O)N[C@@H](CC(C)C)C(=O)N[C@H](CO)C(C)C)C(C)C)C(C)C)C(C)C)[C@@H](C)CC)[C@@H](C)CC`: the MIC in data set [1] was 4 µg/mL; in data set [3] it was 2 µg/mL; in data set [4] it was 2 µg/mL; in data set [7], 1 µg/mL; in data set [8] it was 1 µg/mL; in data set [11], more than 128 µg/mL. Besides, the figures for the MIC in [13], in data set [14] and in data set [15] were 1 µg/mL, 0.5 µg/mL and more than 128 µg/mL, respectively. The “growth inhibition (qualitative call)” value in data set [2] and in data set [9] was “Not active; Exhibited Small Decrease In Activity” throughout. The hemolysis at 1 h, 128 ug/ml in [5] came to 15.5%. The hemolysis at 1 h, 256 ug/ml in data set [6] worked out at 58.7%. In addition, the IC50 at 48 h in [10] amounted to 10 µg/mL (≈ 6.3 µM). The Ratio in [12] worked out at 8.

For the compound `C/C=C(/NC(=O)[C@@H](O)[C@@H](C)CC)C(=O)N[C@@H](CC(C)C)C(=O)N[C@H](CCCN)C(=O)N[C@H](C(=O)N[C@H](C(=O)N[C@H](C(=O)N[C@H](CCCCN)C(=O)N[C@H](C(=O)N[C@H](C(=O)N[C@@H](CCCCN)C(=O)N[C@H](Cc1ccc(O)cc1)C(=O)N[C@@H](CC(C)C)C(=O)N[C@H](CO)C(C)C)C(C)C)C(C)C)C(C)C)[C@@H](C)CC)[C@@H](C)CC`, the MIC is 8 µg/mL in data set [1]; 4 µg/mL in data set [3]; 4 µg/mL in [4]; 1 µg/mL in data set [7]; 1 µg/mL in data set [8]; 32 µg/mL in data set [11]. The MIC in [13] is 2 µg/mL; in data set [14], 2 µg/mL; in data set [15], 64 µg/mL. Besides, the “growth inhibition (qualitative call)” value in data set [2] and in [9] was “Active” throughout. Also, the hemolysis at 1 h, 128 ug/ml in data set [5] was 9.6%. The hemolysis at 1 h, 256 ug/ml in [6] came to 25.2%. Also, the outcome in data set [16] and in data set [17] was Active. The IC50 at 48 h in [10] came out at 10.9 µg/mL (≈ 6.88 µM).

In the case of `C/C=C(/NC(=O)[C@@H](O)[C@@H](C)CC)C(=O)N[C@@H](CC(C)C)C(=O)N[C@H](CCCN)C(=O)N[C@H](C(=O)N[C@H](C(=O)N[C@H](C(=O)N[C@H](CCCCN)C(=O)N[C@H](C(=O)N[C@H](C(=O)N[C@@H](CCCCN)C(=O)N[C@H](Cc1ccc(O)cc1)C(=O)N[C@@H](CC(C)C)C(=O)N[C@H](C(N)=O)C(C)C)C(C)C)C(C)C)C(C)C)[C@@H](C)CC)[C@@H](C)CC`, the MIC in data set [1] is more than 128 µg/mL; in [3] it was 16 µg/mL; in data set [4], 16 µg/mL; in [7], 4 µg/mL; in data set [8], 4 µg/mL; in data set [11] it was more than 128 µg/mL. In addition, the MIC was 8 µg/mL in [13], 2 µg/mL in [14] and more than 128 µg/mL in data set [15]. In addition, the “growth inhibition (qualitative call)” value in data set [2] and in data set [9] was “Not active; Exhibited Small Decrease In Activity” in each case. Moreover, in [5], the hemolysis at 1 h, 128 ug/ml stood at 11.8%. In data set [6], the hemolysis at 1 h, 256 ug/ml is 30.1%. The IC50 at 48 h in [10] turned out to be 16.6 µg/mL (≈ 10.4 µM).
